Columns and labels:
Type in all cases: functional
Candida tropicalis [1] = experiment: Antifungal activity against Candida tropicalis ATCC 200956 after 24 hrs by visually and spectrophotometric analysis; settings: ATCC 200956, 24 h
Method in brief: (§1)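 Read-out is MIC90 in μg/mL, scored at 24 h both by eye and spectrophotometrically. The panel is Candida isolates that earlier reports describe as amphotericin B-resistant, with amphotericin B run alongside as the reference drug.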

Clavispora lusitaniae [2] = experiment: Antifungal activity against Candida lusitaniae ATCC 60247 after 24 hrs by visually and spectrophotometric analysis; settings: ATCC 60247, 24 h; method in brief: as §1
Clavispora lusitaniae [3] = experiment: Antifungal activity against Candida lusitaniae ATCC 24348 after 24 hrs by visually and spectrophotometric analysis; settings: ATCC 24348, 24 h; method in brief: as §1
Clavispora lusitaniae [4] = experiment: Antifungal activity against Candida lusitaniae ATCC 200953 after 24 hrs by visually and spectrophotometric analysis; method in brief: as §1
Clavispora lusitaniae [5] = experiment: Antifungal activity against Candida lusitaniae ATCC 200952 after 24 hrs by visually and spectrophotometric analysis; method in brief: as §1
Clavispora lusitaniae [6] = experiment: Antifungal activity against Candida lusitaniae ATCC 200951 after 24 hrs by visually and spectrophotometric analysis; method in brief: as §1
Clavispora lusitaniae [7] = experiment: Antifungal activity against Candida lusitaniae ATCC 200950 after 24 hrs by visually and spectrophotometric analysis; settings: ATCC 200950, 24 h; method in brief: as §1
Candida albicans [8] = experiment: Antifungal activity against Candida albicans ATCC 200955 after 24 hrs by visually and spectrophotometric analysis; settings: ATCC 200955, 24 h
Method in brief: (§2)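 Endpoint is MIC90, in μg/mL, read at 24 h by both visual inspection and spectrophotometry.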

Nakaseomyces glabratus [9] = experiment: Antifungal activity against fluconazole-resistant Candida glabrata DSY2271 increase expressing of CgCDR2 genes after 24 hrs by visually and spectrophotometric analysis; settings: DSY2271, 24 h; method in brief: as §2
Nakaseomyces glabratus [10] = experiment: Antifungal activity against fluconazole-resistant Candida glabrata DSY2254 increase expressing of CgCDR1 and CgCDR2 genes after 24 hrs by visually and spectrophotometric analysis; settings: DSY2254, 24 h; method in brief: as §2
Nakaseomyces glabratus [11] = experiment: Antifungal activity against fluconazole-resistant Candida glabrata DSY756 increase expressing of CgCDR1, CgCDR2, and CgSNQ2 genes after 24 hrs by visually and spectrophotometric analysis; settings: DSY756, 24 h; method in brief: as §2
Nakaseomyces glabratus [12] = experiment: Antifungal activity against fluconazole-resistant Candida glabrata DSY754 increase expressing of CgCDR1 gene after 24 hrs by visually and spectrophotometric analysis; settings: DSY754, 24 h; method in brief: as §2
Nakaseomyces glabratus [13] = experiment: Antifungal activity against fluconazole-resistant Candida glabrata DSY530 increase expressing of CgCDR1 gene after 24 hrs by visually and spectrophotometric analysis; settings: DSY530, 24 h; method in brief: as §2
Candida albicans [14] = experiment: Antifungal activity against fluconazole-resistant Candida albicans DSY751 harboring ERG11 gene mutant and increase expressing of MDR1 gene after 24 hrs by visually and spectrophotometric analysis; settings: DSY751, 24 h; method in brief: as §2
Candida albicans [15] = experiment: Antifungal activity against fluconazole-resistant Candida albicans DSY775 harboring ERG11 gene mutant and increase expressing of CDR1 and CDR2 genes after 24 hrs by visually and spectrophotometric analysis; settings: DSY775, 24 h; method in brief: as §2
Candida albicans [16] = experiment: Antifungal activity against fluconazole-resistant Candida albicans DSY735 expressing high level of CDR1 and CDR2 genes after 24 hrs by visually and spectrophotometric analysis; settings: DSY735, 24 h; method in brief: as §2
Candida albicans [17] = experiment: Antifungal activity against fluconazole-resistant Candida albicans DSY292 harboring ERG11 gene mutant and increase expressing of MDR1 gene after 24 hrs by visually and spectrophotometric analysis; settings: DSY292, 24 h; method in brief: as §2
Candida albicans [18] = experiment: Antifungal activity against fluconazole-resistant Candida albicans DSY348 harboring ERG11 gene mutant and increase expressing of CDR1 and CDR2 genes after 24 hrs by visually and spectrophotometric analysis; settings: DSY348, 24 h; method in brief: as §2
Candida albicans [19] = experiment: Antifungal activity against fluconazole-resistant Candida albicans DSY289 harboring ERG11 gene mutant and increase expressing of CDR1 and CDR2 genes after 24 hrs by visually and spectrophotometric analysis; settings: DSY289, 24 h; method in brief: as §2
Candida albicans [20] = experiment: Antifungal activity against fluconazole-resistant Candida albicans DSY296 harboring ERG11 gene mutant and increase expressing of CDR1 and CDR2 genes after 24 hrs by visually and spectrophotometric analysis; settings: DSY296, 24 h; method in brief: as §2
Candida albicans [21] = experiment: Antifungal activity against fluconazole-resistant Candida albicans DSY284 harboring ERG11 gene mutant and increase expressing of CDR1 and CDR2 genes after 24 hrs by visually and spectrophotometric analysis; settings: DSY284, 24 h; method in brief: as §2
Nakaseomyces glabratus [22] = experiment: Antifungal activity against wild type Candida glabrata after 24 hrs by visually and spectrophotometric analysis
Kluyveromyces marxianus = experiment: Antifungal activity against wild type Candida kefyr after 24 hrs by visually and spectrophotometric analysis
Candida tropicalis [23] = experiment: Antifungal activity against wild type Candida tropicalis after 24 hrs by visually and spectrophotometric analysis
Candida parapsilosis = experiment: Antifungal activity against wild type Candida parapsilosis ATCC 34136 after 24 hrs by visually and spectrophotometric analysis; settings: Lodderomyces parapsilosis, ATCC 34136, 24 h
Pichia kudriavzevii = experiment: Antifungal activity against wild type Candida krusei ATCC 14243 after 24 hrs by visually and spectrophotometric analysis; settings: ATCC 14243, 24 h
[24] = test system: Meyerozyma guilliermondii; experiment: Antifungal activity against wild type Candida guilliermondii after 24 hrs by visually and spectrophotometric analysis
Candida albicans [25] = experiment: Antifungal activity against wild type Candida albicans ATCC 60193 after 24 hrs by visually and spectrophotometric analysis; settings: ATCC 60193, 24 h

Measured: MIC90

C/C=C/CNC(=N)NCCCCCCCCN1CCCCCOC(=O)CCNC(=N)NC1=O.O=C(O)C(F)(F)F
32 mg/L: Nakaseomyces glabratus [9] | Nakaseomyces glabratus [12] | Nakaseomyces glabratus [13] | Nakaseomyces glabratus [22] | Pichia kudriavzevii
4 mg/L: Clavispora lusitaniae [2] | Clavispora lusitaniae [5] | Clavispora lusitaniae [6] | Candida albicans [8]
64 mg/L: Nakaseomyces glabratus [10] | Nakaseomyces glabratus [11]
8 mg/L: Clavispora lusitaniae [3] | Clavispora lusitaniae [4] | Clavispora lusitaniae [7] | Candida albicans [18] | Candida albicans [19] | Candida albicans [21] | Candida parapsilosis | [24]
16 mg/L: all other assays above

N=C(NCCCCCCCCN1CCCCCCCCNC(=N)NC1=O)NCC1CC1.O=C(O)C(F)(F)F
16 mg/L: Nakaseomyces glabratus [9] | Nakaseomyces glabratus [11] | Nakaseomyces glabratus [12] | Nakaseomyces glabratus [13] | Nakaseomyces glabratus [22]
1 mg/L: Clavispora lusitaniae [5] | Candida albicans [8] | Candida albicans [16] | Candida albicans [19] | Candida albicans [21] | Candida albicans [25]
4 mg/L: Clavispora lusitaniae [2] | Clavispora lusitaniae [7] | Kluyveromyces marxianus | Pichia kudriavzevii
32 mg/L: Nakaseomyces glabratus [10]
0.5 mg/L: Candida tropicalis [23]
2 mg/L: all other assays above

C=CCNC(=N)NCCCCCCCCN1CCCCCCCCNC(=N)NC1=O.O=C(O)C(F)(F)F
4 mg/L: Clavispora lusitaniae [4] | Kluyveromyces marxianus | Candida parapsilosis
32 mg/L: Nakaseomyces glabratus [9] | Nakaseomyces glabratus [10] | Nakaseomyces glabratus [12] | Nakaseomyces glabratus [22]
1 mg/L: Candida tropicalis [1] | Clavispora lusitaniae [3] | Candida albicans [8] | Candida albicans [16] | Candida albicans [18] | Candida albicans [19] | Candida albicans [21] | Candida albicans [25]
0.5 mg/L: Candida tropicalis [23] | Pichia kudriavzevii
16 mg/L: Nakaseomyces glabratus [11] | Nakaseomyces glabratus [13]
not listed: Candida albicans [14]
2 mg/L: all other assays above

C/C=C/CNC(=N)NCCCCCCCCN1CCCCOc2ccccc2CNC(=N)NC1=O.O=C(O)C(F)(F)F
32 mg/L: Pichia kudriavzevii
64 mg/L: Nakaseomyces glabratus [9] | Nakaseomyces glabratus [10] | Nakaseomyces glabratus [11] | Nakaseomyces glabratus [12] | Nakaseomyces glabratus [13] | Nakaseomyces glabratus [22]
4 mg/L: Kluyveromyces marxianus
16 mg/L: Candida tropicalis [1] | Clavispora lusitaniae [2] | Clavispora lusitaniae [4] | Candida albicans [14] | Candida albicans [15] | Candida albicans [17] | Candida albicans [20] | Candida albicans [21] | [24] | Candida albicans [25]
8 mg/L: all other assays above

C/C=C/CNC(=N)NCCCCCCCCN1CCCCCOc2ccccc2CNC(=N)NC1=O.O=C(O)C(F)(F)F
8 mg/L: Nakaseomyces glabratus [9] | Nakaseomyces glabratus [11] | Nakaseomyces glabratus [13] | Nakaseomyces glabratus [22] | Pichia kudriavzevii
16 mg/L: Nakaseomyces glabratus [10] | Nakaseomyces glabratus [12]
4 mg/L: Candida tropicalis [1] | Clavispora lusitaniae [2] | Clavispora lusitaniae [4] | Candida albicans [14] | Candida albicans [15] | Candida albicans [17] | Candida albicans [20] | Kluyveromyces marxianus | Candida albicans [25]
1 mg/L: Candida albicans [8]
2 mg/L: all other assays above

From ChEMBL document CHEMBL2429728, “Novel Macrocyclic Amidinoureas: Potent Non-Azole Antifungals Active against Wild-Type and Resistant Candida Species” (2013)
